The structures appear in SMILES notation. The source made the active and inactive calls. The rule behind the calls is not given here.

The Kd is the equilibrium constant for the complex coming apart.

For test [1], the target named is T1, Leukotriene B4 receptor 2 (Homo sapiens, UniProt Q9NPC1).
T1 sequence (Q9NPC1 whole entry): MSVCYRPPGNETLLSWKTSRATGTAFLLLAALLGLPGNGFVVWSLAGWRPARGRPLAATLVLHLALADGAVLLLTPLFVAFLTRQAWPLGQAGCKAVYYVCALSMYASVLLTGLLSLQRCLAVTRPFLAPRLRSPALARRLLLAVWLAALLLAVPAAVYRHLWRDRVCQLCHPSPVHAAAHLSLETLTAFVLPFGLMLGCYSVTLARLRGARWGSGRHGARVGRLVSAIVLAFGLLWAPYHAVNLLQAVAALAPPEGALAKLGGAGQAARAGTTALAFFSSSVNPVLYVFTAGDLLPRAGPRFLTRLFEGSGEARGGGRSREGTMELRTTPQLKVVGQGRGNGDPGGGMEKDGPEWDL
Kind of test: Displacement of [3H]LTB4 from HA-epitope tagged human BLT2 expressed in CHOK1 cells incubated for 60 mins by liquid scintillation counting method. Type of test: cell-based, CHO-K1. A digest of the protocol:
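Competition binding: test ligand competed with 3H-LTB4 for binding to membranes prepared from cells expressing BLT2.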
In general terms: Loss of bound radioactivity is the signal in a displacement assay; it reports binding, not function.

Test [2] deals with CHO-K1. Briefly: Agonist activity at HA-epitope tagged human BLT2 Y271A mutant expressed in CHOK1 cells assessed as induction of chemotactic motility at 100 nM incubated for 2 hrs by hematoxylin and eosin staining based optical microscopic method. The test is classed as cell-based. A digest of the protocol: (§1)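 CHO cells were transfected with wild-type BLT2, the Y271A mutant or the Y271A/N275A double mutant, then exposed to agonist to induce chemotactic motility. Migrating cells were fixed and stained with hematoxylin/eosin for counting.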

In test [3] the test system is CHO-K1. Briefly: Agonist activity at HA-epitope tagged human BLT2 Y271A/N275A double mutant expressed in CHOK1 cells assessed as induction of chemotactic motility at 100 nM incubated for 2 hrs by hematoxylin and eosin staining based optical microscopic method. The test is classed as cell-based. A digest of the protocol:
as §1

For test [4], the target named is T2, Leukotriene B4 receptor 2 (Homo sapiens) (UniProt Q9NPC1).
T2 sequence (whole entry): T1 sequence (Q9NPC1 whole entry)
Briefly: Agonist activity at HA-epitope tagged human BLT2 expressed in CHOK1 cells assessed as induction of chemotactic motility at 100 nM incubated for 2 hrs by hematoxylin and eosin staining based optical microscopic method. Type of test: cell-based. As to conditions: CHO-K1. A digest of the protocol:
as §1

Test [5] addresses T2, Leukotriene B4 receptor 2 (Homo sapiens). Kind of test: Agonist activity at HA-epitope tagged human BLT2 expressed in CHOK1 cells assessed as induction of chemotactic motility at 300 nM incubated for 2 hrs by hematoxylin and eosin staining based optical microscopic method. The test is classed as cell-based. The settings on record: CHO-K1. A digest of the protocol:
as §1

Test [6] relates to CHO-K1. Kind of test: Agonist activity at HA-epitope tagged human BLT2 Y271A mutant expressed in CHOK1 cells assessed as induction of chemotactic motility at 300 nM incubated for 2 hrs by hematoxylin and eosin staining based optical microscopic method. The test is classed as cell-based. An outline of the steps:
as §1

The subject of test [7] is CHO-K1. Briefly: Agonist activity at HA-epitope tagged human BLT2 Y271A/N275A double mutant expressed in CHOK1 cells assessed as induction of chemotactic motility at 300 nM incubated for 2 hrs by hematoxylin and eosin staining based optical microscopic method. Type of test: cell-based. An outline of the steps: as §1

Consider `CCCCC(=O)N(Cc1ccc(-c2ccccc2C)cc1)c1ccccc1`, for which the Kd entry in test [1] (cho-k1) is given as “Not Active”.
`CCCCC[C@H](O)/C=C/C=C/C/C=C\CCCC(=O)O`: the result with CHO-K1 [2] and with CHO-K1 [3] was inactive. The result in test [4] was Active.
Regarding `CCCCC/C=C\C[C@@H](O)/C=C/C=C/C=C\[C@@H](O)CCCC(=O)O`, the result (in test [5]; in the test with CHO-K1 [6]) was Active. For the same molecule, the outcome in the test with CHO-K1 [7] was inactive.
Regarding `CCCCC/C=C\C[C@H](O)/C=C/C=C\C/C=C\CCCC(=O)O`, the result (in test [5]; in the test on CHO-K1 [6]) was Active. The result in the test with CHO-K1 [7] was inactive.
For `CCCCC(=O)N(Cc1ccc(-c2ccccc2C(=O)O)cc1)c1ccccc1`, the result in the test with CHO-K1 [2] and in the test on CHO-K1 [3] was inactive. Moreover, the dissociation constant Kd in test [1] (read-out: Kd) worked out at 0.0147 µM. For the same molecule, the outcome in test [4] was Active.

Source of the values: ChEMBL document CHEMBL4622988, “Elucidation of Mechanism for Ligand Efficacy at Leukotriene B4 Receptor 2 (BLT2)” (ACS Med Chem Lett, 2020).
